This is a sample that favours compounds with a hit; in the whole collection about 2.1% have one here.
M1 PAM: human M1 muscarinic receptor positive allosteric modulators, primary screen, CHO-K1 cells, Fluo-8 calcium fluorescence, 1536-well | Muscarinic acetylcholine receptor M1 (Homo sapiens), P11229 | CHO-K1 hM1, ACh EC20; 0% = ACh EC20, 100% = maximal ACh | activation, % at 3 µM | 360,000 compounds, 0.088% hits; in the data active = activation above about 19%, passing the limit was not always enough
Target sequence (P11229 whole entry, looked up): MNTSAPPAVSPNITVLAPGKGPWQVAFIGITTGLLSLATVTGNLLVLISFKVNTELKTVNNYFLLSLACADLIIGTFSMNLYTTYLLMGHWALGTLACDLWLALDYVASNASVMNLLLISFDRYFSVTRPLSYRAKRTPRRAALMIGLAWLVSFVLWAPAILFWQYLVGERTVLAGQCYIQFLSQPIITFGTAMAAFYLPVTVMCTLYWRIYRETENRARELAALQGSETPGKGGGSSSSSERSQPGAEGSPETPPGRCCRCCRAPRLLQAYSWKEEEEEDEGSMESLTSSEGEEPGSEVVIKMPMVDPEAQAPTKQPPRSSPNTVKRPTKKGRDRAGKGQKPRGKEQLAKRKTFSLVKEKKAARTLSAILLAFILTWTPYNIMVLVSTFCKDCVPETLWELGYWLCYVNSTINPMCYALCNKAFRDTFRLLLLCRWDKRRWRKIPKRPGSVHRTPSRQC
M1 antag: human M1 muscarinic receptor antagonists, primary screen, CHO-K1 cells, Fluo-8 calcium fluorescence, 1536-well; Muscarinic acetylcholine receptor M1 (Homo sapiens), P11229; CHO-K1 hM1, ACh EC80 antagonist; inhibition, % at 3 µM; 360,000 compounds, 1.3% hits;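 active = percent inhibition above its own plate's cutoff, namely the mean of that plate's compound wells plus 3 SD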;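 note: peak over basal fluorescence ratio during 140 s after agonist addition; 0% = ACh EC80 plus DMSO and 100% = DMSO alone without agonist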
M5 antag: human M5 muscarinic receptor antagonists, primary screen, CHO cells, Fluo-8 calcium fluorescence; Muscarinic acetylcholine receptor M5 (Homo sapiens), P08912; 360,000 compounds, 0.59% hits; CHO-hM5 cells, ACh EC80; inhibition, % at 3 µM;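 active = inhibition above a per-plate cutoff, the mean of that plate's test compounds plus 3 SD, cut at about 27% in these data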;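 note: 0% = acetylcholine EC80 with DMSO and 100% = DMSO without agonist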
M5 PAM: human M5 muscarinic receptor positive allosteric modulators, primary screen, CHO-K1 cells, Fluo-8 calcium fluorescence; activation, % at 3 µM; Muscarinic acetylcholine receptor M5 (Homo sapiens), P08912; 360,000 compounds, 0.3% hits; CHO-K1 hM5, ACh EC20 PAM; 0% = ACh EC20, 100% = ACh EC100;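 active = activation above the run cutoff, the mean activation of all test compounds plus 3 SD, cut at about 18% in these data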
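Assay system – human M5 receptor in CHO-K1 cells · Read-out – % activation, ACh-normalized · Technique – Fluo-8 calcium fluorescence · Dosing – single-point, 3 µM nominal · Incubation – Fluo-8 loading 80 min at 37 °C plus 30 min room temperature · Repeats – singlicate, one well per test compound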
M1 ag: human M1 muscarinic receptor agonists, primary screen, Fluo-8 calcium fluorescence, CHO-K1 cells, HTS | Muscarinic acetylcholine receptor M1 (Homo sapiens), P11229 | CHO-K1 hM1, agonist mode; 0% DMSO, 100% acetylcholine EC100 | activation, % at 3 µM | 360,000 compounds, 0.33% hits;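 active = activation above the run's mean compound activation plus 3 SD, cut at about 16% in these data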;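 note: peak over basal fluorescence ratio within a 140 s kinetic read after compound addition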
M5 ag: human M5 muscarinic receptor agonists, primary screen, CHO-K1 cells, Fluo-8 calcium fluorescence; Muscarinic acetylcholine receptor M5 (Homo sapiens), P08912; CHO-K1 hM5 cells; 0% DMSO wells, 100% maximal acetylcholine response; 360,000 compounds, 0.19% hits; activation, % at 3 µM;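 active = activation above the run's mean over test compounds plus 3 SD, cut at about 23% in these data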;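 note: signal is peak over basal fluorescence ratio across the kinetic read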
The depositor's hits bear a star; / = no result shown.

SMILES	M1 PAM	M1 antag	M5 antag	M5 PAM	M1 ag	M5 ag
COc1cc(C(=O)OC2C[C@H]3CC[C@@H](C2)N3)ccc1O (stereo not given in full)	-27	95*	2	-8	-10	-8
Clc1ccccc1CN1CCNCC1	5	-4	2	4	0	-16
COC(=O)C1=C(c2ccccc2)C[C@@H]2CC[C@H]1N2C(=O)NCCS(C)=O (stereo not given in full)	0	5	9	9	-10	-4
O=C(c1cc(C(=O)NCc2ccc(Cl)cc2)c(=O)n(Cc2ccc(Cl)cc2)c1)c1cc(F)ccc1O	14	-9	-2	0	0	-1
Cc1cc([N+](=O)[O-])c(Cl)cc1NC(=O)C(C)C	0	-3	-3	8	-8	-4
O=C(O)C(O)(c1ccccc1)C1CCCCC1 (stereo not given)	9	-16	3	4	0	-2
CCCCCCCCCCOC(=O)CCN1CC1	-5	-1	16	-3	-2	0
NC1(C(=O)O)CCCc2ccc(N(CCCl)CCCl)cc21 (stereo not given)	-9	3	7	1	-9	2
CNC(=O)Oc1ccc(-c2cn3cc(C)ccc3n2)cc1	8	-17	-9	8	-13	-2
COC(=O)C1=C(C)NC(=S)NC1c1ccc(N(CCCl)CCCl)cc1Cl (stereo not given)	5	-15	-28	18*	-4	9
c1ccc2c(c1)Sc1ccccc1N2CC1CN2CCC1CC2 (stereo not given)	-26	99*	98*	-19	-9	-1
O=C(COc1ccc(Cl)cc1)N(c1ccc(Cl)cc1)C1CN2CCC1CC2 (stereo not given)	-21	44*	10	-22	-4	-19
CON(C)C(=O)Nc1ccc(Cl)cc1	3	3	-3	5	-5	0
CCCC(=O)OCC[N+](C)(C)C	-19	-12	-8	-15	43*	42*
O=C(COc1ccc(Cl)cc1)N(c1ccccc1Cl)C1CN2CCC1CC2 (stereo not given)	-25	75*	12	-32	-6	-19
COc1ccc(-[n+]2c(-c3ccccc3)cc(-c3ccc(C)cc3)cc2-c2ccccc2)cc1	-30	86*	81*	-34	-6	-24
COc1cccc(CNCCc2cccc(F)c2)c1OC	7	-11	-7	3	-6	-3
O=C1NC(=O)C(=Cc2ccc(-c3ccc(Cl)cc3)o2)C(=O)N1	8	0	-12	22*	-1	-2
Cc1cccc(-n2c(O)c(C=NCCN3CCNCC3)c(=O)[nH]c2=S)c1	-23	25	6	0	53*	-3
C[C@]12CC[C@@H](O)CC1=CCC1C2CC[C@@]2(C)C1CC[C@@H]2N (stereo not given in full)	-20	26*	14	-6	-9	-7
C=CCNC(=S)Nc1ccc(OC(=O)Nc2ccc(Cl)c(Cl)c2)cc1	-8	16	28*	-9	1	0
C[n+]1c(-c2ccccc2)cc(CCCCc2cc(-c3ccccc3)[n+](C)c(-c3ccccc3)c2)cc1-c1ccccc1	-19	55*	20	-23	-5	-16
COc1cccc(C2=NOC(C(=O)N3CCC4(CC3)OCCO4)C2)c1 (stereo not given)	2	-10	-4	-6	-6	0
COc1cc(C(=O)OC2C[C@H]3CC[C@@H](C2)N3C)ccc1O (stereo not given in full)	-4	0	1	0	-10	-8
CC(C)Cc1nnc(NC(=O)CCC(=O)N2CCN(CCOC(c3ccccc3)c3ccccc3)CC2)s1	-4	-5	-4	2	-9	-7
SMILES	M1 PAM	M1 antag	M5 antag	M5 PAM	M1 ag	M5 ag
CC(=O)N1CCC(N2CCCC(C(=O)c3cccc(Cl)c3)C2)CC1 (stereo not given)	-34	48*	18	-16	-14	-10
Cc1cc(C=C2C(=O)NC(=S)NC2=O)c(C)n1C1CCCC1	1	-3	5	0	-15	-1
N#CC12c3ccccc3C(=O)N1Cc1cnnn1-c1ccccc12 (stereo not given)	2	3	-3	-3	-9	-2
CSc1ccc(CNC2CN3CCC2CC3)cc1 (stereo not given)	2	-11	6	-4	-12	-6
Clc1ccccc1CNC1CN2CCC1CC2 (stereo not given)	-20	39*	32*	-18	-10	-8
COc1ccc(C(=O)C2CCCN(C3CSCCSC3)C2)c(C)c1 (stereo not given)	-23	54*	7	-10	-7	-15
O=[N+]([O-])c1cc([As](=O)(O)O)ccc1O	/	/	-2	-13	/	36*
COC(=O)c1ccc(NC(=O)CSc2nc3ccc(N4C(=O)C5C6C=CC(C6)C5C4=O)cc3s2)cc1 (stereo not given)	-25	44*	24	-20	3	2
O=S(=O)(c1ccc(Cl)cc1)N1Cc2ccccc2-n2nncc2C1	15	-19	2	-6	6	4
c1ccc(-c2ccc(CN3Cc4ccccc4-n4nncc4C3)cc2)cc1	-19	36*	18	-16	-2	1
CS(=O)(=O)c1ccc(C2=C(CNC(=O)c3ccc([N+](=O)[O-])cc3)[C@H]3CC[C@@H](C2)N3CCOc2ccccc2)cc1	-19	23	-5	0	-11	-3
C[N+]1(C)CCC(OC(=O)C(c2ccccc2)c2ccccc2)CC1	-25	96*	99*	-19	-8	-2
O=C(O)CCC(=O)NCCC1=c2ccccc2=N/C1=C\c1c(O)n(Cc2ccc(F)cc2)c(=S)[nH]c1=O	1	-23	5	2	-2	-9
N#CC(c1cccnc1)N1CCOCC1 (stereo not given)	4	6	6	1	-7	-1
CC(C)N1OC2CC1c1nc3ccccc3n1C2 (stereo not given)	8	-1	19	3	-4	-3
COCCN1C(=O)NC(=O)/C(=C\c2ccc(Br)cc2)C1=O	7	-9	3	8	-2	0
CCOC(=O)C1(CCOc2ccccc2)CCN(Cc2cccc(O)c2)CC1	-19	17	33*	-18	-8	-7
C[N+]12CCC(CC1)C(=C(c1ccccc1)c1ccccc1)C2	-25	98*	99*	-19	-7	-9
O=C(O)c1ccc([N+](=O)[O-])c([N+](=O)[O-])c1	6	-10	9	11	-1	2
